From ChEMBL document CHEMBL4390662, “Design, synthesis and biological evaluation of novel α-acyloxy carboxamides via Passerini reaction as caspase 3/7 activators” (Eur J Med Chem, 2019) come the findings set out here.

Data set [1] has as its system WI-38. The data set can be described thus: Cytotoxicity against human WI38 cells assessed as cell growth inhibition incubated for 72 hrs by MTT assay. The class given is cell-based. The following applies: for IC50: Homo sapiens, WI-38, 72 h; for EC100: human, wi-38, 72 h. The essentials:
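Wi-38 fibroblasts grown in DMEM with 10% FBS and seeded at 5×10^3 per well. Attachment 24 h, then serial concentrations for 72 h at 37°C, 5% CO2. MTT stock (5 mg/mL) added for 3 h at 37°C, DMSO solubilization, absorbance at 570 nm. IC50 estimated.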
(Formazan colour is commonly taken as a measure of viable cells.)

For data set [2], the system named is MCF7. Nature of the data set: Cytotoxicity against human MCF7 cells assessed as cell growth inhibition incubated for 72 hrs by MTT assay. The class given is functional, cell-based. The following applies: MCF7, 72 h. Put shortly: (§1)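 Cells grown in RPMI-1640 with 10% FBS and seeded at 5×10^3 per well. After 24 h, serial concentrations given for 72 h at 37°C, 5% CO2. Then 5 mg/mL MTT stock added for 3 h, formazan dissolved in DMSO, A570 read. IC50 calculated from the curves.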

The test system of data set [3] is NFS-60. Nature of the data set: Cytotoxicity against mouse NFS60 cells assessed as cell growth inhibition incubated for 72 hrs by MTT assay. The following applies: NFS-60, 72 h. The class given is functional, cell-based. Put shortly: as §1
The subject of data set [4] is HepG2. The data set can be described thus: Cytotoxicity against human HepG2 cells assessed as cell growth inhibition incubated for 72 hrs by MTT assay. The class given is functional, cell-based. The following applies: HepG2, 72 h. Put shortly: as §1
Data set [5] in a line: Selectivity index, ratio of IC50 for human WI38 cells to IC50 for human MCF7 cells. The class given is toxicity. The following applies: WI38 cells versus MCF7 cells, read-out: Ratio IC50. The essentials: (§2)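 SI calculated as IC50 on normal Wi-38 fibroblasts divided by IC50 on the cancer cell line. Both came from 72 h MTT assays.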
Data set [6] is described as follows: Selectivity index, ratio of IC50 for human WI38 cells to IC50 for mouse NFS60 cells. The essentials:
as §2

Data set [7] can be described thus: Selectivity index, ratio of IC50 for human WI38 cells to IC50 for human HepG2 cells. The following applies: WI38 cells versus HepG2 cells, read-out: Ratio IC50. The class given is toxicity. Put shortly:
as §2

Structures are written as SMILES.

Broadly, the IC50 is the midpoint of a concentration-inhibition curve. Regarding `CC1(C)CC(=O)C=C(Nc2ccc([N+](=O)[O-])cc2)C1`, the IC50 in data set [1] was found to be 319 nM; in data set [2], 597 nM; in data set [3], 645 nM; in data set [4], 667 nM. Further, the EC100 in data set [1] was determined as 0.157 µM. Also, the selectivity ratio in data set [5] is 0.534; in data set [7], 0.478. Further, in data set [6], the “Ratio IC50” value was determined as 0.494.

Regarding `O=C(OC1(C(=O)Nc2ccc([N+](=O)[O-])cc2)C(=O)c2ccccc2C1=O)c1ccc(C(F)(F)F)cc1`, the IC50 in data set [1] worked out at 1960 nM; in data set [2], 393 nM; in data set [3], 484 nM; in data set [4] it was 428 nM. In addition, in data set [1], the EC100 came to 0.635 µM. The selectivity ratio in data set [5] turned out to be 5; in data set [7], 4.59. In data set [6], the “Ratio IC50” value was 4.057.

Consider `CCOC(=O)c1ccccc1C(=O)OC1(C(=O)Nc2ccc([N+](=O)[O-])cc2)CCCCC1`, for which the IC50 in data set [1] was found to be 386 nM; in data set [2] it was 444 nM; in data set [3], 488 nM; in data set [4] it was 517 nM. Moreover, the EC100 in data set [1] was found to be 0.122 µM. In addition, the selectivity ratio came to 0.869 in data set [5] and 0.746 in data set [7]. Further, the “Ratio IC50” value in data set [6] was 0.79.

In the case of `Cc1ccccc1C(=O)OC1(C(=O)Nc2ccc([N+](=O)[O-])cc2)CCCCC1`, the IC50 in data set [1] was 352 nM; in data set [2], 516 nM. Besides, the EC100 in data set [1] turned out to be 0.018 µM. Besides, the selectivity ratio in data set [5] came to 0.682.

`O=C(OC1(C(=O)Nc2ccc([N+](=O)[O-])cc2)CCCCC1)c1ccccc1I`: the results for the IC50 in data set [1] and in data set [2] were 396 nM and 619 nM, respectively. The EC100 in data set [1] is 0.0247 µM. For the same compound, the selectivity ratio in data set [5] was 0.639.

For the compound `O=C(OC1(C(=O)Nc2ccc([N+](=O)[O-])cc2)CCCCC1)c1ccccc1`, the IC50 is 246 nM in data set [1], 903 nM in data set [2], 766 nM in data set [3] and 734 nM in data set [4]. For the same compound, the EC100 in data set [1] came out at 0.148 µM. Also, the values for the selectivity ratio in data set [5] and in data set [7] were 0.272 and 0.335, respectively. In data set [6], the “Ratio IC50” value came out at 0.322.

As for `O=C(CCC(=O)OC1(C(=O)Nc2ccc([N+](=O)[O-])cc2)CCCCC1)OC1(C(=O)Nc2ccc([N+](=O)[O-])cc2)CCCCC1`, in data set [1], the IC50 was 203 nM and the EC100 worked out at 0.02 µM.

As for `CC(=O)OC1(C(=O)Nc2ccc([N+](=O)[O-])cc2)CCCCC1`, the IC50 worked out at 386 nM in data set [1], 403 nM in data set [2], 517 nM in data set [3] and 519 nM in data set [4]. Further, the EC100 in data set [1] came out at 0.122 µM. In addition, the selectivity ratio turned out to be 0.957 in data set [5] and 0.743 in data set [7]. Also, in data set [6], the “Ratio IC50” value worked out at 0.746.

With `O=C(OC1(C(=O)Nc2ccc([N+](=O)[O-])cc2)CCCCC1)c1ccc(Br)cc1`, the half-inhibitory concentration (IC50) in data set [1] was determined as 523 nM; in data set [2] it was 237 nM; in data set [3], 236 nM; in data set [4], 284 nM. The EC100 in data set [1] turned out to be 0.0095 µM. The selectivity ratio in data set [5] was 2.21; in data set [7] it was 1.84. In data set [6], the “Ratio IC50” value is given as 2.216.
